Starred links: 1 amine or outer side, 2 acyl side, 3 side chain; linkers in the order of their positions; H or OH if unused. Non-standard residues stand in square brackets, D forms with d. Residues, ends and D or L forms follow the SMILES beside them. X1 = O=C([C@@H](Cc1cccc(C(F)(F)S(=O)(=O)O)c1)N[*:1])[*:2]; X3 = O=C([C@@H](Cc1cccc(C(F)(F)P(=O)(O)O)c1)N[*:1])[*:2]; X2 = O=C([C@@H](Cc1cccc(CS(=O)(=O)O)c1)N[*:1])[*:2]

Our source for the IC50 and Ki values is ChEMBL document CHEMBL1158163, “A re-examination of the difluoromethylenesulfonic acid group as a phosphotyrosine mimic for PTP1B inhibition” (Bioorg Med Chem, 2008).

The test addresses T1, Tyrosine-protein phosphatase non-receptor type 1 (Homo sapiens, UniProt P18031).
T1 sequence (P18031 whole entry): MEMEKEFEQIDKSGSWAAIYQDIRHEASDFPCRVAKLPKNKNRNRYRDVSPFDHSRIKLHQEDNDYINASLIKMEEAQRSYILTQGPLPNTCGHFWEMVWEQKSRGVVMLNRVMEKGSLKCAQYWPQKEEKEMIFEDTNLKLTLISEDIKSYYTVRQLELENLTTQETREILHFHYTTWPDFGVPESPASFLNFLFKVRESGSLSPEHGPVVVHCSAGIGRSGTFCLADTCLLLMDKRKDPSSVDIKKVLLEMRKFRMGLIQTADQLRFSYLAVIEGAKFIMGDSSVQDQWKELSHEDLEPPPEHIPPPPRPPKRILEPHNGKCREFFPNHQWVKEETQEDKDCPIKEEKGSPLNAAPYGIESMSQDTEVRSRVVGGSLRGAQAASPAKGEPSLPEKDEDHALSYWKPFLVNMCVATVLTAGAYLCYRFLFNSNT
As to the kind of experiment: Inhibition of human PTP1B expressed in Escherichia coli BL21(DE3) cells. In outline:
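IC50 assay at 25 °C in 50 mM Bis–Tris HCl pH 6.3 with 2% glycerol, 0.1% Triton X-100, 4% DMSO, 4.5 mM DTT, 1.8 mM EDTA (final). DiFMUP substrate at Km (5 µM). Reaction started by adding PTP1B. DiFMU fluorescence (ex 360/em 460 nm) followed for 10 min. Initial rates Vi/Vo fitted semi-log to Vi = Vo/[1+([I]/IC50)^S]+B.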

For the molecule `NS(=O)(=O)c1cc(-c2ccc(CSCc3ccc(C(F)(F)P(=O)(O)O)c(Br)c3)cc2)ccc1Br`, 0.006 µM corresponded to half-maximal inhibition (IC50).
On to `NS(=O)(=O)c1cc(-c2ccc(CSCc3ccc(C(F)(F)S(=O)(=O)O)c(Br)c3)cc2)ccc1Br`, for which it took 13 µM to reach half-maximal inhibition (IC50) and the inhibition constant (Ki) was found to be 10.6 µM.
For `NS(=O)(=O)c1cc(-c2ccc(CSCc3ccc(CS(=O)(=O)O)c(Br)c3)cc2)ccc1Br` the same measures were 19 µM and 10.3 µM.
`NS(=O)(=O)C(F)(F)c1cc(-c2ccc(CSCc3ccc(C(F)(F)P(=O)(O)O)c(Br)c3)cc2)ccc1Br` returned an IC50 of 0.03 µM and an inhibition constant Ki of 0.024 µM.
`NS(=O)(=O)C(F)(F)c1cc(-c2ccc(CSCc3ccc(C(F)(F)S(=O)(=O)O)c(Br)c3)cc2)ccc1Br` had an IC50 of 6 µM and a Ki of 3.3 µM.
As to `O=P(O)(O)C(F)(F)c1ccc2ccccc2c1`, it took 35 µM to reach half-maximal inhibition (IC50).
`CC(C)C[C@H](NC(=O)[C@@H](Cc1cccc(C(F)(F)S(=O)(=O)O)c1)NC(=O)[C@H](CCC(=O)O)NC(=O)[C@H](CC(=O)O)NC(=O)[C@H](C)NC(=O)[C@@H](N)CC(=O)O)C(N)=O` (H-DADE[X1]L-NH2): half-maximal inhibition (IC50) required 10 µM.
Molecule `CC(C)C[C@H](NC(=O)[C@@H](Cc1cccc(CS(=O)(=O)O)c1)NC(=O)[C@H](CCC(=O)O)NC(=O)[C@H](CC(=O)O)NC(=O)[C@H](C)NC(=O)[C@@H](N)CC(=O)O)C(N)=O` (H-DADE[X2]L-NH2) showed a concentration for half-maximal inhibition (IC50) of 44 µM.
As to `CC(C)C[C@H](NC(=O)[C@@H](Cc1cccc(C(F)(F)P(=O)(O)O)c1)NC(=O)[C@H](CCC(=O)O)NC(=O)[C@H](CC(=O)O)NC(=O)[C@H](C)NC(=O)[C@@H](N)CC(=O)O)C(N)=O` (H-DADE[X3]L-NH2), the Ki came to 0.024 µM.
